Most compounds without a hit are left out; they make up all but 4% or so of the library.
PHOSPHO1 block = blocks human PHOSPHO1 phosphatase activity | recombinant PHOSPHO1, absorbance phosphatase assay | 290,000 compounds, 1.1% hits | inhibition, % at 13.3 µM | Q8TCT1; in the data active = inhibition above about 60%
KCNQ1 pot = potentiates or activates the human KCNQ1 potassium channel | P51787 | B-score at 10 µM | CHO-K1 KCNQ1, thallium flux FluxOR fluorescence; active compounds read high | 310,000 compounds, 0.35% hits;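 active = fluorescence ratio B-score, a plate-corrected score, at least three library SD, with initial intensity B-score within 5 SD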
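System: CHO-K1 cells stably expressing KCNQ1 / Medium: assay buffer for compound exposure, DMSO matched across wells / Reagent: thallium- and potassium-containing depolarizing buffer / Compound: one concentration, matched DMSO / Incubation: 20 min compound pretreatment at room temperature / Measured by: kinetic FluxOR fluorescence, 10 s baseline plus 110 s post-stimulus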
KCNK9 block = human KCNK9 channel inhibition. Q9NPC2. HEK293 KCNK9, FluxOR thallium flux fluorescence; active compounds read low. B-score at 10 µM. 310,000 compounds, 1.2% hits;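 active = ratio B-score over 3 SD below the library mean, with starting fluorescence within 5 SD of its mean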;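 note: negative B-score means less thallium flux so channel inhibition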
hERG protect = shields human hERG channel from block by proarrhythmic agents; Q12809; CHO-hERG, FluxOR thallium flux, dofetilide IC70 present; activation (rescue from dofetilide block), less the hit threshold, % at 10 µM; 310,000 compounds, 0.51% hits; AID 1511;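 active = activation above the mean of controls blocked by dofetilide plus 5 SD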;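 note: thallium influx through hERG after potassium depolarization seen as dye fluorescence rise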
Target sequence (Q12809 whole entry, looked up): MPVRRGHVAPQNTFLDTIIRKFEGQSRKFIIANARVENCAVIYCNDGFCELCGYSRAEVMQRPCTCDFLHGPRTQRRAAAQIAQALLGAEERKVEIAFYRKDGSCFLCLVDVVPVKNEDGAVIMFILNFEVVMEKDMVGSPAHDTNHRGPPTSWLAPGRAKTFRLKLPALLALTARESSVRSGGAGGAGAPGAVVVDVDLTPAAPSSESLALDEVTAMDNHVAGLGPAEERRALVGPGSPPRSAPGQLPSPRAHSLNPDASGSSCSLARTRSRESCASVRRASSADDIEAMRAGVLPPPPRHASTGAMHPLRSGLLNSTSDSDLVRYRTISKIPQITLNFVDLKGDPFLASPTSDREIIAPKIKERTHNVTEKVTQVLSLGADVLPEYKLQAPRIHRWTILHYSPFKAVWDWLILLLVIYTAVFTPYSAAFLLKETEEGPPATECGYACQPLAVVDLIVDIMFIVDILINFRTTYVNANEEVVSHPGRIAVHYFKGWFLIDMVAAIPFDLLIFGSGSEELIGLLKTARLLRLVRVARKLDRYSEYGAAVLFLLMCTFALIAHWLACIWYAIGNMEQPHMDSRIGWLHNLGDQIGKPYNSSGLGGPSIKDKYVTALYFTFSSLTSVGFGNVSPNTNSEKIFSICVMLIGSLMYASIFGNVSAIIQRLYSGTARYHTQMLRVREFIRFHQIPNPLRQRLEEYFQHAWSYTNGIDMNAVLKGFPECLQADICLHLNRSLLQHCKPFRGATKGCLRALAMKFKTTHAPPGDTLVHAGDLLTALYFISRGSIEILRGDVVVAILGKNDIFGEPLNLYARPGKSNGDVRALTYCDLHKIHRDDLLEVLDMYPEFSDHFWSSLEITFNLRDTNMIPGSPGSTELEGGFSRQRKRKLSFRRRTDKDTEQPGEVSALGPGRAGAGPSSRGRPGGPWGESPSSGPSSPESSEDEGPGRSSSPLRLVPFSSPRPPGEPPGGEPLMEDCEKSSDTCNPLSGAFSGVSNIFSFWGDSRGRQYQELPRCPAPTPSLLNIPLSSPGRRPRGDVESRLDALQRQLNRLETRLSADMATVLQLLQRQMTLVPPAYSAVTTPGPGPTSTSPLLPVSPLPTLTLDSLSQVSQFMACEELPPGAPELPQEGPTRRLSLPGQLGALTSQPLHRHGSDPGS
KCNK3 block = human KCNK3 channel inhibition, primary screen; CHO-KCNK3 thallium flux, FluxOR fluorescence; active compounds read low; 340,000 compounds, 0.84% hits; O14649; B-score at 10 µM; AID 602410;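 active = B-score under library mean minus 4 SD, starting fluorescence ratio at most library mean plus 5 SD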;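 note: more negative B-score means stronger inhibition of thallium flux through KCNK3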
KCNQ1 block = blocks the human KCNQ1 potassium channel | B-score at 10 µM | AID 2642 | 310,000 compounds, 1.3% hits | CHO-K1 KCNQ1, FluxOR thallium flux fluorescence; active compounds read high;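 active = compounds whose thallium flux B-score, printed positive for inhibition, exceeds three library SD while starting fluorescence stays within three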;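 note: channel opened by potassium depolarization with thallium stimulus after 20 min compound exposure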
The depositor's hits bear a star.

Results for CC(C)NC(=O)CN(C(=O)CCC(=O)Nc1nccs1)c1ccc(C(C)C)cc1 ?
PHOSPHO1 block: 40.1; KCNQ1 pot: inactive; KCNK9 block: inactive; hERG protect: -1.2; KCNK3 block: inactive; KCNQ1 block: inactive

Results for COc1cc(CSC)nc(-c2ccccc2)n1 ?
PHOSPHO1 block: 12.4; KCNQ1 pot: inactive; KCNK9 block: inactive; hERG protect: -6.4; KCNK3 block: inactive; KCNQ1 block: inactive

What do the screens show for `COc1ccccc1C1CN(c2ccc(F)cc2F)N=C1c1cccs1` (centres undefined)?
PHOSPHO1 block: 4.9; KCNQ1 pot: inactive; KCNK9 block: -7.36*; hERG protect: -4.3; KCNK3 block: inactive; KCNQ1 block: inactive

Results for COc1ccc(C(N)=S)c(OC)c1 ?
PHOSPHO1 block: -1.5; KCNQ1 pot: inactive; KCNK9 block: inactive; hERG protect: -6.1; KCNK3 block: inactive; KCNQ1 block: inactive

How did Cc1ccc(C2(C)NC(=O)N(CC(=O)N(c3ccccc3)C3CCS(=O)(=O)C3)C2=O)cc1 (centres undefined) do in these assays?
KCNK3 block: inactive

How did Cc1ccc(-c2nc3cccnc3o2)cc1NC(=O)COc1ccc(C(C)(C)C)cc1 do in these assays?
PHOSPHO1 block: 20.4; KCNQ1 pot: inactive; KCNK9 block: inactive; hERG protect: -5.5; KCNK3 block: inactive; KCNQ1 block: 9*

Results for O=C(/C=C/c1ccc(Br)cc1)N1CCN(c2cccc(C(F)(F)F)c2)CC1 ?
PHOSPHO1 block: -12.3; KCNQ1 pot: inactive; KCNK9 block: inactive; hERG protect: -13.3; KCNK3 block: inactive; KCNQ1 block: 7*

What do the screens show for `O=C(Nc1ccccc1O)C(c1ccccc1)c1ccccc1`?
PHOSPHO1 block: 19.9; KCNQ1 pot: inactive; KCNK9 block: inactive; hERG protect: -25.3; KCNK3 block: inactive; KCNQ1 block: 6*

What do the screens show for `O=C(CCCn1c(=S)[nH]c2cc3c(cc2c1=O)OCO3)N1CCN(c2ccccc2)CC1`?
PHOSPHO1 block: 68.9*; KCNQ1 pot: inactive; KCNK9 block: inactive; hERG protect: -11.8; KCNK3 block: inactive; KCNQ1 block: inactive

What do the screens show for `Nc1nc2c(s1)CCc1c-2cnn1-c1ccccc1`?
PHOSPHO1 block: 106.0*; KCNQ1 pot: inactive; KCNK9 block: inactive; hERG protect: 2.4; KCNK3 block: inactive; KCNQ1 block: inactive

How did COc1ccc(CNC(=O)[C@H](C)NC(=O)N2CCn3c2nc2ccccc23)cc1 do in these assays?
PHOSPHO1 block: 69.7*; KCNQ1 pot: inactive; KCNK9 block: inactive; hERG protect: -5.2; KCNK3 block: inactive; KCNQ1 block: inactive

What do the screens show for `CCCNC(=O)c1csc(Nc2cccc3ccccc23)n1`?
PHOSPHO1 block: 28.7; KCNQ1 pot: inactive; KCNK9 block: -8.04*; hERG protect: -4.4; KCNK3 block: inactive; KCNQ1 block: inactive

Results for COc1ccc(N2C(=O)CC(Sc3nnc(-c4ccccc4)o3)C2=O)cc1 (centres undefined) ?
PHOSPHO1 block: 56.5; KCNQ1 pot: inactive; KCNK9 block: inactive; hERG protect: -3.1; KCNK3 block: inactive; KCNQ1 block: inactive

How did CCOC(=O)/C(C#N)=C\c1ccc(N2CCN(C)CC2)cc1 do in these assays?
PHOSPHO1 block: 17.6; KCNQ1 pot: inactive; KCNK9 block: inactive; hERG protect: -11.0; KCNK3 block: inactive; KCNQ1 block: inactive

Results for CCOc1ccc(NC(=O)NCc2ccccn2)cc1 ?
PHOSPHO1 block: 51.6; KCNQ1 pot: inactive; KCNK9 block: inactive; hERG protect: -3.3; KCNK3 block: inactive; KCNQ1 block: inactive

What do the screens show for `CCCCNC(=O)[C@H]1C[C@H]1[C@@H](O)[C@H](CO)NC(=O)[C@H](COCc1ccccc1)NC(=O)OC(C)(C)C`?
PHOSPHO1 block: 15.2; KCNQ1 pot: inactive; KCNK9 block: inactive; hERG protect: -3.6; KCNK3 block: inactive; KCNQ1 block: inactive

Results for Nc1nc(N2CCN(C(=O)c3ccco3)CC2)nc2ccc(Br)cc12 ?
PHOSPHO1 block: -26.2; KCNQ1 pot: inactive; KCNK9 block: inactive; hERG protect: -28.1; KCNK3 block: inactive; KCNQ1 block: inactive

What do the screens show for `Cc1cccc2sc(NS(=O)(=O)c3ccccc3)nc12`?
PHOSPHO1 block: 31.8; KCNQ1 pot: inactive; KCNK9 block: inactive; hERG protect: -2.0; KCNK3 block: inactive; KCNQ1 block: 6*

Results for COCCNC(=O)Cn1cc(/C=C(\C#N)C(=O)NC2CC2)c2ccccc21 ?
PHOSPHO1 block: 43.7; KCNQ1 pot: inactive; KCNK9 block: inactive; hERG protect: -1.5; KCNK3 block: inactive; KCNQ1 block: inactive

How did Cc1ccc(N=C(NO)c2nonc2N)c(C)c1 do in these assays?
PHOSPHO1 block: -8.2; KCNQ1 pot: inactive; KCNK9 block: inactive; hERG protect: -3.2; KCNK3 block: inactive; KCNQ1 block: inactive

Source: PubChem (several laboratories)
